Experiments:
[1] = target: T1, Epithelial discoidin domain-containing receptor 1 (Homo sapiens, UniProt Q08345); assay: Inhibition of human GST-tagged DDR1 catalytic domain expressed in baculovirus expression system by LanthaScreen assay
[2] = Tmax in Sprague-Dawley rat at 10 mg/kg, po; type: ADME, organism-based; settings: in vivo
Outline: (§1)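 Sprague Dawley rats given a single i.v. dose of 1 mg/kg or an oral dose of 10 mg/kg. Plasma AUC(0-t), AUC(0-∞), MRT(0-t), T1/2, Tmax and Cmax were derived and reported as mean±SD.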

[3] = target: Mast/stem cell growth factor receptor Kit (Homo sapiens) (UniProt P10721); assay: Inhibition of recombinant TEL-fused c-KIT (unknown origin) expressed in mouse BAF3 cells assessed as growth inhibition after 72 hrs by CellTiter-Glo or CCK-8 assay; type: cell-based
Outline: (§2)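 Isogenic murine BaF3 cells transformed with TEL-fused kinases, whose proliferation depends on the fused kinase, were used. Parental BaF3 cells served as the general selectivity counter-screen. The anti-proliferative read-out was reported as GI50.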

[4] = Cmax in Sprague-Dawley rat at 1 mg/kg, iv up to 8 hrs; type: ADME, organism-based; parameters: dose 1 mg/kg, route intravenous; settings: in vivo; outline: as §1
[5] = target: Platelet-derived growth factor receptor beta (Homo sapiens) (UniProt P09619); assay: Inhibition of recombinant TEL-fused PDGFR-beta (unknown origin) expressed in mouse BAF3 cells assessed as growth inhibition after 72 hrs by CellTiter-Glo or CCK-8 assay; type: cell-based; outline: as §2
Platelet-derived growth factor receptor beta (Homo sapiens), sequence (P09619 whole entry, the tested form may be a part): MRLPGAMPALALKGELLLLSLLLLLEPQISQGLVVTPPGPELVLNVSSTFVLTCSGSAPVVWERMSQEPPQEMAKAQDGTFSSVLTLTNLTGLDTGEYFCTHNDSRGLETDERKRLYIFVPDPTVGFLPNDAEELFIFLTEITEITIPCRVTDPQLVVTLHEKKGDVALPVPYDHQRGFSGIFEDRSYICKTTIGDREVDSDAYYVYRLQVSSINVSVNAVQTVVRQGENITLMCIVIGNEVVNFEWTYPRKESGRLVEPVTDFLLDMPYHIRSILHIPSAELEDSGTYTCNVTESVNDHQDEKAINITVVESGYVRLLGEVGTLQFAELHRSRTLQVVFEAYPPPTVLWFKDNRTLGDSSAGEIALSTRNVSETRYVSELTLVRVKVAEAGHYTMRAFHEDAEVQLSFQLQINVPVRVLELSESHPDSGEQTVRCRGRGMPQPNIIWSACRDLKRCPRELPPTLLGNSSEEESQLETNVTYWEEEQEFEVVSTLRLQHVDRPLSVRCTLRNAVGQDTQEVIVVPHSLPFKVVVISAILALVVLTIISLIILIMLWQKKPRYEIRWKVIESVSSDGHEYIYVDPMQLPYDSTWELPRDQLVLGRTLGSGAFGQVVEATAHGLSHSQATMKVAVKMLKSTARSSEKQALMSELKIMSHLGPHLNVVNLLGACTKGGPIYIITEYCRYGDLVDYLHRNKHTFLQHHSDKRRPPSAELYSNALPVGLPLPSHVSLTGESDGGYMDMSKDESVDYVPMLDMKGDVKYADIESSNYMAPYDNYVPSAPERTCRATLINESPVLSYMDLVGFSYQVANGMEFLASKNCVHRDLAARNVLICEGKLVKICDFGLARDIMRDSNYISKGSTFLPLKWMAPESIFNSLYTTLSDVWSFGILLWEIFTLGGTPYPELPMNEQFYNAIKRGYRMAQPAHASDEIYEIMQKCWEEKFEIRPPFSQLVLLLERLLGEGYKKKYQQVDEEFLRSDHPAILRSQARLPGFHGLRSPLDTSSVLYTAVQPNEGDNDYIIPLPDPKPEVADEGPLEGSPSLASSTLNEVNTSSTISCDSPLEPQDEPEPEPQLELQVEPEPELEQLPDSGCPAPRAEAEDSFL

[6] = Cmax in Sprague-Dawley rat at 10 mg/kg, po up to 24 hrs; type: ADME, organism-based; parameters: dose 10 mg/kg, route oral; settings: in vivo; outline: as §1
[7] = Half-life in Sprague-Dawley rat at 10 mg/kg, po; type: ADME, organism-based; settings: in vivo; outline: as §1
[8] = target: T1, Epithelial discoidin domain-containing receptor 1; assay: Binding affinity to human DDR1 (565 to 876 amino acid residues) expressed in bacterial expression system assessed as percent control number at 1 uM by KINOMEscan assay
Outline: (§3)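 KINOMEscan competition binding panel of 468 kinases, with the compound tested at 1 µM. Binding is expressed as percent of control relative to DMSO.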

[9] = AUC (0 to t) in Sprague-Dawley rat at 10 mg/kg, po up to 24 hrs; type: ADME, organism-based; parameters: time < 24 hr, dose 10 mg/kg, route oral; settings: in vivo; outline: as §1
[10] = Growth inhibition of CHL cells after 72 hrs by CellTiter-Glo or CCK-8 assay; type: cell-based, Cricetulus griseus; settings: chinese hamster
[11] = target: Epidermal growth factor receptor (Homo sapiens) (UniProt P00533); assay: Inhibition of recombinant TEL-fused EGFR (unknown origin) expressed in mouse BAF3 cells assessed as growth inhibition after 72 hrs by CellTiter-Glo or CCK-8 assay; type: cell-based; outline: as §2
Epidermal growth factor receptor (Homo sapiens), sequence (P00533 whole entry, the tested form may be a part): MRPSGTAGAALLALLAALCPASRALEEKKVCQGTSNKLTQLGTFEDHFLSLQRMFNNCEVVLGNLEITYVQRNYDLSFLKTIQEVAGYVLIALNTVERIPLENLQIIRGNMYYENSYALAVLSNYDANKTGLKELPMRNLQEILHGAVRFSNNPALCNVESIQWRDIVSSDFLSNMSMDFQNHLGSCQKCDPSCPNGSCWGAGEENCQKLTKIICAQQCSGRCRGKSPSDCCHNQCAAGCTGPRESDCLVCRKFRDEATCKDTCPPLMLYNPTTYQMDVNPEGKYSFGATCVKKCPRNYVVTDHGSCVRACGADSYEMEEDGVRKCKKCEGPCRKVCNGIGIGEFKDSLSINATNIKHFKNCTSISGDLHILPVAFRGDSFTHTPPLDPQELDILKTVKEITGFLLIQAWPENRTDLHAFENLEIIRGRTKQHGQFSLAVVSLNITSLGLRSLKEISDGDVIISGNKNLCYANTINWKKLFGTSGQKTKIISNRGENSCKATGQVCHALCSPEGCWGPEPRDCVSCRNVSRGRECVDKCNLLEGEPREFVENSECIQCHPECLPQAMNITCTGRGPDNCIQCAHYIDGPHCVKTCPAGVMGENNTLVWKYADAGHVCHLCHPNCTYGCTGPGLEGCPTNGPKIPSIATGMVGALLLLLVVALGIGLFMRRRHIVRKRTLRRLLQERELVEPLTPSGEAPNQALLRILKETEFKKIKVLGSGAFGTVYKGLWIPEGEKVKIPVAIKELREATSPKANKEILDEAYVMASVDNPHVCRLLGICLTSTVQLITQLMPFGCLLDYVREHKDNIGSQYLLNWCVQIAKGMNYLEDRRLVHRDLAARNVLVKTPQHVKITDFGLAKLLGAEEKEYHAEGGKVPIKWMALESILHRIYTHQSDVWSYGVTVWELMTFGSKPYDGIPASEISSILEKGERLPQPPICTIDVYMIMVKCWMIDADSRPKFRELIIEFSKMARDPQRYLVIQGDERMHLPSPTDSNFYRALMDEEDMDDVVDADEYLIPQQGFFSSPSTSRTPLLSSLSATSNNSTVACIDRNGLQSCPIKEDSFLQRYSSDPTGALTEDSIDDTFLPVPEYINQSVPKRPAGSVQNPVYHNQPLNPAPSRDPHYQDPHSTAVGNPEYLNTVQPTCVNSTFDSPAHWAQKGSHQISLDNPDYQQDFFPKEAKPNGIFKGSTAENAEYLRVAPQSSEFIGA

5637 = assay: Growth inhibition of human 5637 cells after 72 hrs by CellTiter-Glo or CCK-8 assay; type: functional; settings: Homo sapiens, 5637, 72 h
[12] = AUC (0 to t) in Sprague-Dawley rat at 1 mg/kg, iv up to 8 hrs; type: ADME, organism-based; parameters: time < 8 hr, dose 1 mg/kg, route intravenous; settings: in vivo; outline: as §1
[13] = Growth inhibition of mouse BAF3 cells after 72 hrs by CellTiter-Glo or CCK-8 assay; type: cell-based; outline: as §2
[14] = target: Receptor-type tyrosine-protein kinase FLT3 (Homo sapiens) (UniProt P36888); assay: Inhibition of recombinant TEL-fused FLT3 (unknown origin) expressed in mouse BAF3 cells assessed as growth inhibition after 72 hrs by CellTiter-Glo or CCK-8 assay; type: cell-based; outline: as §2
[15] = Half-life in Sprague-Dawley rat at 1 mg/kg, iv; type: ADME, organism-based; settings: in vivo; outline: as §1
[16] = target: Mitogen-activated protein kinase 14 (Homo sapiens, UniProt Q16539); assay: Binding affinity to full length human p38alpha (1 to 360 amino acid residues) expressed in bacterial expression system assessed as percent control number at 1 uM by KINOMEscan assay; outline: as §3
Mitogen-activated protein kinase 14, sequence (Q16539 whole entry, the tested form may be a part): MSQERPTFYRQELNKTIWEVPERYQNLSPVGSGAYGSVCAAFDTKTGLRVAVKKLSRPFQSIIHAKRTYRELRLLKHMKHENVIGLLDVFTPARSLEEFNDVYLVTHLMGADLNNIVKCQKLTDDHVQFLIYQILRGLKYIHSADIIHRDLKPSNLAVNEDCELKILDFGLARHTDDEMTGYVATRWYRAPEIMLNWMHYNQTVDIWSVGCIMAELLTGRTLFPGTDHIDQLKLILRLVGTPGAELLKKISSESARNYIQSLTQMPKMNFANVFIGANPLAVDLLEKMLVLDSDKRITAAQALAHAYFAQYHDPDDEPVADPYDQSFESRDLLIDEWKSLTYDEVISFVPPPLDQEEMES

PC-3 = assay: Growth inhibition of human PC3 cells after 72 hrs by CellTiter-Glo or CCK-8 assay; type: functional; settings: PC-3, 72 h
[17] = Growth inhibition of human bladder cancer cells after 72 hrs by CellTiter-Glo or CCK-8 assay; type: functional; settings: Bladder cancer cell
A498 = assay: Growth inhibition of human A498 cells after 72 hrs by CellTiter-Glo or CCK-8 assay; type: functional; settings: A498, 72 h
T-24 = assay: Growth inhibition of human T24 cells after 72 hrs by CellTiter-Glo or CCK-8 assay; type: functional; settings: T-24, 72 h
[18] = Mean residence time (0 to t) in Sprague-Dawley rat at 10 mg/kg, po; type: ADME, organism-based; settings: in vivo; outline: as §1
[19] = target: Tyrosine-protein kinase ABL1 (Homo sapiens) (UniProt P00519); assay: Binding affinity to human phosphorylated ABL1 (229 to 512 amino acid residues) expressed in mammalian expression system assessed as percent control number at 1 uM by KINOMEscan assay; outline: as §3
Tyrosine-protein kinase ABL1 (Homo sapiens), sequence (P00519 whole entry, the tested form may be a part): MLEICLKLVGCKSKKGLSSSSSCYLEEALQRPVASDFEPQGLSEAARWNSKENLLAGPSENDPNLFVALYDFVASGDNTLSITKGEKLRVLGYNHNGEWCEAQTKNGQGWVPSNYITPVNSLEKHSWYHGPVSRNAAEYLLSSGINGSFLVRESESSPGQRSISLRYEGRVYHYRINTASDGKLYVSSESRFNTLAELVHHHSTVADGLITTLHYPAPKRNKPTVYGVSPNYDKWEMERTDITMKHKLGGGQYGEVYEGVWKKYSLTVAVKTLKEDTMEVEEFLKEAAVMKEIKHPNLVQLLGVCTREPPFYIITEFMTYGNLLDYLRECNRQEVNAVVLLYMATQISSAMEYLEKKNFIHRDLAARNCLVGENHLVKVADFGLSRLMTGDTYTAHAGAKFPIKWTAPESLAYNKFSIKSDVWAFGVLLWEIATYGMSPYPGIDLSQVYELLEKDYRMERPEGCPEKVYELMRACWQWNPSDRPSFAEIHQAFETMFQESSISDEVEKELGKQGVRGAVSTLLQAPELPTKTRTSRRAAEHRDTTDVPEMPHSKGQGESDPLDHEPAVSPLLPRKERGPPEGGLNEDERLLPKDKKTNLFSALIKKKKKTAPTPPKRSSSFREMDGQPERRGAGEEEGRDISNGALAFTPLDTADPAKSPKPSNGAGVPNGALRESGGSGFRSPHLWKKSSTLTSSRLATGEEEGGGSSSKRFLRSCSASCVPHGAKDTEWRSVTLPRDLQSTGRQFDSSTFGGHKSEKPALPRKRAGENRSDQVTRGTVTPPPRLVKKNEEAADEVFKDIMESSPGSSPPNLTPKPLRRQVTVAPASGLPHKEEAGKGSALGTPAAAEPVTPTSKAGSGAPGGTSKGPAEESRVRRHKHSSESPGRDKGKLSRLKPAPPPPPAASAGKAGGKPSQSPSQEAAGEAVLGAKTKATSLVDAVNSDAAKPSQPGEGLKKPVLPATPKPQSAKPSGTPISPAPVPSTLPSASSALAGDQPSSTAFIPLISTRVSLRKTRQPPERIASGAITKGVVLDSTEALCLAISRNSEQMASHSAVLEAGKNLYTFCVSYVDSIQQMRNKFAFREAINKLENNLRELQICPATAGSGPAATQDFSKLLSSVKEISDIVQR

J82 = assay: Growth inhibition of human J82 cells after 72 hrs by CellTiter-Glo or CCK-8 assay; type: functional; settings: J82, 72 h
[20] = target: Platelet-derived growth factor receptor alpha (Homo sapiens) (UniProt P16234); assay: Inhibition of recombinant TEL-fused PDGFR-alpha (unknown origin) expressed in mouse BAF3 cells assessed as growth inhibition after 72 hrs by CellTiter-Glo or CCK-8 assay; type: cell-based; outline: as §2
EJ = assay: Growth inhibition of human EJ cells after 72 hrs by CellTiter-Glo or CCK-8 assay; type: functional
[21] = Mean residence time (0 to t) in Sprague-Dawley rat at 1 mg/kg, iv; type: ADME, organism-based; settings: in vivo; outline: as §1
[22] = AUC (0 to infinity) in Sprague-Dawley rat at 10 mg/kg, po up to 24 hrs; type: ADME, organism-based; parameters: dose 10 mg/kg, time infinity, route oral; settings: in vivo; outline: as §1
ACHN = assay: Growth inhibition of human ACHN cells after 72 hrs by CellTiter-Glo or CCK-8 assay; type: functional
[23] = AUC (0 to infinity) in Sprague-Dawley rat at 1 mg/kg, iv up to 8 hrs; type: ADME, organism-based; parameters: dose 1 mg/kg, route intravenous, time infinity; settings: in vivo; outline: as §1
[24] = Growth inhibition of CHO cells after 72 hrs by CellTiter-Glo or CCK-8 assay; type: cell-based, Cricetulus griseus; settings: chinese hamster
769-P = assay: Growth inhibition of human 769-P cells after 72 hrs by CellTiter-Glo or CCK-8 assay; type: functional
[25] = Tmax in Sprague-Dawley rat at 1 mg/kg, iv; type: ADME, organism-based; settings: in vivo; outline: as §1
DU-145 = assay: Growth inhibition of human DU145 cells after 72 hrs by CellTiter-Glo or CCK-8 assay; type: functional; settings: DU-145, 72 h
[26] = target: Tyrosine-protein kinase ABL1 (Homo sapiens) (UniProt P00519); assay: Inhibition of human nonphosphorylated ABL1 (229 to 512 amino acid residues) expressed in mammalian expression system assessed as remaining activity at 1 uM by KINOMEscan assay relative to control; outline: as §3
CWR22R = assay: Growth inhibition of human 22Rv1 cells after 72 hrs by CellTiter-Glo or CCK-8 assay; type: functional; settings: 22Rv1, 72 h

T1 sequence (Q08345 whole entry, the tested form may be a part): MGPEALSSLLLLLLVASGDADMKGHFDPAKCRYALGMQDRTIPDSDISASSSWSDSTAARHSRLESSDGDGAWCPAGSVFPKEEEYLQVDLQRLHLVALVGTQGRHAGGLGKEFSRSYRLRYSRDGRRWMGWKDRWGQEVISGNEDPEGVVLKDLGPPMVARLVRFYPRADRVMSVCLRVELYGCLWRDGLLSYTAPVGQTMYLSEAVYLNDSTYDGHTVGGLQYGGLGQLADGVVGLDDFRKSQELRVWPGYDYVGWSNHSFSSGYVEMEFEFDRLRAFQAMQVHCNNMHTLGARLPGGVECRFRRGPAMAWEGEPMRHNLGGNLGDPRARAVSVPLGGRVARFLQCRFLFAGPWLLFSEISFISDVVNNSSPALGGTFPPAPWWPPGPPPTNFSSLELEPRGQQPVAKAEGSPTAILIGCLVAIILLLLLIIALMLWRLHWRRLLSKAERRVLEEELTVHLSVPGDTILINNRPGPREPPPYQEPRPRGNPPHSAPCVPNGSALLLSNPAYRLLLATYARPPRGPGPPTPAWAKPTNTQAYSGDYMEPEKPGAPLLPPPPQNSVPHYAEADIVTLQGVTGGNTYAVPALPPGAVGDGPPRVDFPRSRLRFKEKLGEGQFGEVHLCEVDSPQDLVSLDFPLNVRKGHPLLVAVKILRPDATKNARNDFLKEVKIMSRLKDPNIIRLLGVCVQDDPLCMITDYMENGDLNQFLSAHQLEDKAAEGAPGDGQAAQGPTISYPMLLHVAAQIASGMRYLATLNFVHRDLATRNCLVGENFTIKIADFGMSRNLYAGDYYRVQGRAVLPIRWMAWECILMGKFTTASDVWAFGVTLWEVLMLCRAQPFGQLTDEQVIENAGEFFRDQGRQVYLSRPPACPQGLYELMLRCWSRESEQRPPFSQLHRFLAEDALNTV

- IC50 [1]: 0.265 µM
- Tmax [2]: 11.4 min
- GI50 [3]: 2.01 µM
- Cmax [4]: 13600 ng/mL
- GI50 [5]: 0.91 µM
- Cmax [6]: 5.58 ng/mL
- half-life [7]: 367 min
- Activity [8]: 0.05%
- AUC(0-t) at 24 h [9]: 13.4 ng·h/mL
- GI50 [11]: > 10 µM
- AUC(0-t) at 8 h [12]: 1390 ng·h/mL
- GI50 [14]: > 10 µM
- half-life [15]: 48 min
- Activity [16]: 0%
- GI50 (PC-3): 3.45 µM
- MRT last [18]: 166 min
- Activity [19]: 6.5%
- GI50 [20]: 0.67 µM
- MRT last [21]: 13.4 min
- AUC(0-inf) [22]: 27.6 ng·h/mL
- GI50 (ACHN): 4.93 µM
- AUC(0-inf) [23]: 1390 ng·h/mL
- Tmax [25]: 1.02 min
- GI50 (DU-145): 7.89 µM
- Activity [26]: 0.7%
Compound: C=CC(=O)Nc1cc(Nc2ncc(C(=O)Nc3cc(NC(=O)c4cc(OC)c(OC)c(OC)c4)ccc3C)c(NC)n2)ccc1C
- GI50 at 72 h [10]: > 10 µM
- GI50 5637: > 10 µM
- GI50 at 72 h [13]: > 10 µM
- GI50 [17]: 8.87 µM
- GI50 (A498): > 10 µM
- GI50 (T-24): 8.98 µM
- GI50 (J82): 5.78 µM
- GI50 (EJ): > 10 µM
- GI50 at 72 h [24]: > 10 µM
- GI50 (769-P): > 10 µM
- GI50 (CWR22R): 3.45 µM
